Test results published in ChEMBL document CHEMBL3232919, “Imidazol-1-ylethylindazole voltage-gated sodium channel ligands are neuroprotective during optic neuritis in a mouse model of multiple sclerosis” (J Med Chem, 2014).
Calls of active or inactive are those of the source. No cut-off for these calls is given here.

Columns and labels:
[1] = target: T1, Sodium channel protein type 5 subunit alpha (Homo sapiens, UniProt Q14524); assay: Inhibition of human Nav1.5 assessed as tonic block by patch-clamp electrophysiology/cell based assay
Summary of the method: (§1)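 Automated parallel patch clamp (PatchXpress 7000A) on human Nav isoforms, room temperature. Compound tested at 0.1, 0.3, 1, 3, 10, 30 and 100 μM, two to four cells per concentration, 5 min exposure each. Use-dependence on Nav1.1 and Nav1.8/β3 by double pulse protocol: holding -80 mV, prepulse -120 mV, then pulse 1 to 0 mV for 200 ms.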

[2] = target: T2, Sodium channel protein type 3 subunit alpha (Homo sapiens, UniProt Q9NY46); assay: Inhibition of human Nav1.3 assessed as 10 Hz block by patch-clamp electrophysiology/cell based assay
Summary of the method: (§2)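 Automated parallel patch-clamp (PatchXpress 7000A) on cells expressing human Nav1.3, run at room temperature. Compounds were tested at 0.1, 0.3, 1, 3, 10, 30 and 100 μM, each in two to four cells, with 5 min exposure per concentration.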

[3] = target: T3, Sodium channel protein type 8 subunit alpha (Homo sapiens, UniProt Q9UQD0); assay: Inhibition of human Nav1.6 assessed as tonic block by patch-clamp electrophysiology/cell based assay
T3 sequence (Q9UQD0 whole entry, canonical isoform): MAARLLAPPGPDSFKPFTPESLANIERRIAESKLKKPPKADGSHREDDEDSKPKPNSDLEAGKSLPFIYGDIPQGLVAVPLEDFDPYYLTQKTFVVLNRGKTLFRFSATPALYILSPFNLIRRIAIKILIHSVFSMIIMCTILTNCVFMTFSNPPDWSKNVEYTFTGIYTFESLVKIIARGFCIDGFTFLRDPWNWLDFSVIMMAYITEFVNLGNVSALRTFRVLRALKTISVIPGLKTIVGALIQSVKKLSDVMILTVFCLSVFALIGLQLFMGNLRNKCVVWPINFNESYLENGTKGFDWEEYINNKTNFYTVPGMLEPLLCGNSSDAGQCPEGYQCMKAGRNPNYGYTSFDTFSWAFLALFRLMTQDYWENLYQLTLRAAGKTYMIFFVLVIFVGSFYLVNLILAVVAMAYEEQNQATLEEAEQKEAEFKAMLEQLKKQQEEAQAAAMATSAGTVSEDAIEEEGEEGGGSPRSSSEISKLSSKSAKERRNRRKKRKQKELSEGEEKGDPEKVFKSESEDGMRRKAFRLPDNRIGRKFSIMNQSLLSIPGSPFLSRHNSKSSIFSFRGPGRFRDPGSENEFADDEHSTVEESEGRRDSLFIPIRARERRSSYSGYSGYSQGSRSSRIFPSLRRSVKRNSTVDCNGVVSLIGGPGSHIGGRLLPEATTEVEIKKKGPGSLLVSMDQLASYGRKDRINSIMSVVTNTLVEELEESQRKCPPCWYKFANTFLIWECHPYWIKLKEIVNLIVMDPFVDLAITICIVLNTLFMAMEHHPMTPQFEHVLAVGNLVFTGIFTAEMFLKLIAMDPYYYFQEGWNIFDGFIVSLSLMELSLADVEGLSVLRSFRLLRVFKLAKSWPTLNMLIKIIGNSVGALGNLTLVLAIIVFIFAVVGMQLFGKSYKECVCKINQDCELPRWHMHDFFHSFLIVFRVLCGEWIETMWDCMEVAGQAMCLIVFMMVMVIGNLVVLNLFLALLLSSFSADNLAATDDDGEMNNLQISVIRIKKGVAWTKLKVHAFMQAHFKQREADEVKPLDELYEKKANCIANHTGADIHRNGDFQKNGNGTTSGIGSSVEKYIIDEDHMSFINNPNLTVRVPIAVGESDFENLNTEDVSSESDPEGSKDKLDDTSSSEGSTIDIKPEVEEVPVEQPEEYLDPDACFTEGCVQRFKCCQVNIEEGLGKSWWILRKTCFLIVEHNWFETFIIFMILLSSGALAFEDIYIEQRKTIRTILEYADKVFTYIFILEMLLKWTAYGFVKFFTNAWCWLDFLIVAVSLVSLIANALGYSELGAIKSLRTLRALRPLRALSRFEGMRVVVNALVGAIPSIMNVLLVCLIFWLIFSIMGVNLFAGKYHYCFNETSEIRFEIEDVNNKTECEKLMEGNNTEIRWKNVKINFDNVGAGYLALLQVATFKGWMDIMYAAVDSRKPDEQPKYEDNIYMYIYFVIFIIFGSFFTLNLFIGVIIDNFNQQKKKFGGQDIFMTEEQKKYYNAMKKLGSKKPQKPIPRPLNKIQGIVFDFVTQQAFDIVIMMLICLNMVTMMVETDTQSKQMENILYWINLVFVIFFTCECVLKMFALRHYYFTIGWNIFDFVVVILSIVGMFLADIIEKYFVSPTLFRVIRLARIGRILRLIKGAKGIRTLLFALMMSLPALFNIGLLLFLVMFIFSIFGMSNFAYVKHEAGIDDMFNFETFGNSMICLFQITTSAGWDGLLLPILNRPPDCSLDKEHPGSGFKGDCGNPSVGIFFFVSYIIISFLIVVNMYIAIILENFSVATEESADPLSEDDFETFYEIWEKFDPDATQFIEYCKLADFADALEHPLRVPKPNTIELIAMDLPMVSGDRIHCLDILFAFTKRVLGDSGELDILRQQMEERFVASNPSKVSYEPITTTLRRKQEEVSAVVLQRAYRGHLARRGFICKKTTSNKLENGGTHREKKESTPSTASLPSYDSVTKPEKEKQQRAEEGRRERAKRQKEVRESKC
Summary of the method: (§3)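 Automated parallel patch clamp on cells expressing human Nav isoforms (hNav1.1 to hNav1.8/β3), at room temperature. Compounds were tested at 0.1, 0.3, 1, 3, 10, 30 and 100 μM. Each exposure lasted 5 min, with two to four cells per concentration.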

[4] = Metabolic stability in rat liver microsomes assessed as drug turnover at 1 uM at 40 mins by LC-MS/MS analysis; format: ADME; settings: read-out: Drug metabolism
Summary of the method: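 Compound at 1 μM was incubated (n=2) with pooled rat liver microsomes (0.25 mg protein/ml) at 37°C for 0 and 40 min. Reactions were stopped with acetonitrile containing an internal standard, and parent disappearance was measured by LC-MS/MS. Percentage turnover was taken from peak heights relative to the zero-time samples.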

Mus musculus [5] = assay: Neuroprotective activity in C57BL/6-Cg-Tg(Thy1-CFP)23Jrs.Tg(Tcra2D2, Tcrb2D2)1Kuch/J transgenic mouse optic neuritis model assessed as increase in ganglion cell survival at 5 mg/kg, ip; format: functional, organism-based; design: dose 5 mg/kg
[6] = target: T4, Sodium channel protein type 4 subunit alpha (Homo sapiens, UniProt P35499); assay: Inhibition of human Nav1.4 assessed as 10 Hz block by patch-clamp electrophysiology/cell based assay; summary of the method: as §1
[7] = target: T2, Sodium channel protein type 3 subunit alpha; assay: Inhibition of human Nav1.3 assessed as inactivated-state block by patch-clamp electrophysiology/cell based assay; summary of the method: as §2
[8] = target: T3, Sodium channel protein type 8 subunit alpha; assay: Inhibition of human Nav1.6 assessed as 10 Hz block by patch-clamp electrophysiology/cell based assay; summary of the method: as §3
[9] = Displacement of [3H]sipatrigine from Wistar rat brain synaptosomes voltage-gated sodium channel by liquid scintillation counting; format: subcellular
[10] = target: T5, Sodium channel protein type 1 subunit alpha (Homo sapiens, UniProt P35498); assay: Inhibition of human Nav1.1 assessed as 10 Hz block using double pulse protocol by patch-clamp electrophysiology/cell based assay; summary of the method: as §1
Mus musculus [11] = assay: Immunosuppressive activity in […] oxazolone-induced ABH mouse assessed as effect on cell proliferation response in draining lymph node at 5 to 50 mg/kg, ip from day -1 to day 2 by local lymph node assay; format: functional, organism-based
[12] = target: T1, Sodium channel protein type 5 subunit alpha; assay: Inhibition of human Nav1.5 assessed as inactivated-state block by patch-clamp electrophysiology/cell based assay; summary of the method: as §1
Rattus norvegicus = species: Rattus norvegicus; assay: Neuroprotective activity in oxygen/glucose deprivation-induced Wistar rat hippocampal slice assessed as inhibition of cell death by measuring ATP level at 50 uM; format: functional
[13] = target: T4, Sodium channel protein type 4 subunit alpha; assay: Inhibition of human Nav1.4 assessed as tonic block by patch-clamp electrophysiology/cell based assay; summary of the method: as §1
Mus musculus [14] = assay: Toxicity in mouse assessed as motor coordination at 5 to 50 mg/kg, ip from day -1 to day 2 by RotaRod assay; format: organism-based; design: dose 5-50 mg/kg, route intraperitoneal; settings: in vivo
[15] = target: T3, Sodium channel protein type 8 subunit alpha; assay: Inhibition of human Nav1.6 assessed as inactivated-state block by patch-clamp electrophysiology/cell based assay; summary of the method: as §3
[16] = target: T5, Sodium channel protein type 1 subunit alpha; assay: Inhibition of human Nav1.1 assessed as inactivated-state block using double pulse protocol by patch-clamp electrophysiology/cell based assay; summary of the method: as §1
Mus musculus [17] = assay: Neuroprotective activity in C57BL/6-Cg-Tg(Thy1-CFP)23Jrs.Tg(Tcra2D2, Tcrb2D2)1Kuch/J transgenic mouse optic neuritis model assessed as reduction in retinal loss measured as number of cells at 5 mg/kg, ip (reference value: 914 +/- 89 cells); format: functional; settings: route intraperitoneal
[18] = target: T2, Sodium channel protein type 3 subunit alpha; assay: Inhibition of human Nav1.3 assessed as tonic block by patch-clamp electrophysiology/cell based assay; summary of the method: as §2
[19] = target: T4, Sodium channel protein type 4 subunit alpha; assay: Inhibition of human Nav1.4 assessed as inactivated-state block by patch-clamp electrophysiology/cell based assay; summary of the method: as §1
[20] = target: T5, Sodium channel protein type 1 subunit alpha; assay: Inhibition of human Nav1.1 assessed as tonic block using double pulse protocol by patch-clamp electrophysiology/cell based assay; summary of the method: as §1
[21] = target: T6, Sodium channel protein type 9 subunit alpha (Homo sapiens, UniProt Q15858); assay: Inhibition of human Nav1.7 assessed as tonic block by patch-clamp electrophysiology/cell based assay
[22] = target: T7, Sodium channel protein type 10 subunit alpha (Homo sapiens, UniProt Q9Y5Y9); assay: Inhibition of human Nav1.8 assessed as 10 Hz block using double pulse protocol by patch-clamp electrophysiology/cell based assay; summary of the method: as §1
[23] = target: T6, Sodium channel protein type 9 subunit alpha; assay: Inhibition of human Nav1.7 assessed as inactivated-state block by patch-clamp electrophysiology/cell based assay
[24] = target: T7, Sodium channel protein type 10 subunit alpha; assay: Inhibition of human Nav1.8 assessed as tonic block using double pulse protocol by patch-clamp electrophysiology/cell based assay; summary of the method: as §1
[25] = target: T6, Sodium channel protein type 9 subunit alpha; assay: Inhibition of human Nav1.7 assessed as 10 Hz block by patch-clamp electrophysiology/cell based assay
[26] = target: T8, Sodium channel protein type 2 subunit alpha (Homo sapiens, UniProt Q99250); assay: Inhibition of human Nav1.2 assessed as inactivated-state block by patch-clamp electrophysiology/cell based assay
T8 sequence (Q99250 whole entry): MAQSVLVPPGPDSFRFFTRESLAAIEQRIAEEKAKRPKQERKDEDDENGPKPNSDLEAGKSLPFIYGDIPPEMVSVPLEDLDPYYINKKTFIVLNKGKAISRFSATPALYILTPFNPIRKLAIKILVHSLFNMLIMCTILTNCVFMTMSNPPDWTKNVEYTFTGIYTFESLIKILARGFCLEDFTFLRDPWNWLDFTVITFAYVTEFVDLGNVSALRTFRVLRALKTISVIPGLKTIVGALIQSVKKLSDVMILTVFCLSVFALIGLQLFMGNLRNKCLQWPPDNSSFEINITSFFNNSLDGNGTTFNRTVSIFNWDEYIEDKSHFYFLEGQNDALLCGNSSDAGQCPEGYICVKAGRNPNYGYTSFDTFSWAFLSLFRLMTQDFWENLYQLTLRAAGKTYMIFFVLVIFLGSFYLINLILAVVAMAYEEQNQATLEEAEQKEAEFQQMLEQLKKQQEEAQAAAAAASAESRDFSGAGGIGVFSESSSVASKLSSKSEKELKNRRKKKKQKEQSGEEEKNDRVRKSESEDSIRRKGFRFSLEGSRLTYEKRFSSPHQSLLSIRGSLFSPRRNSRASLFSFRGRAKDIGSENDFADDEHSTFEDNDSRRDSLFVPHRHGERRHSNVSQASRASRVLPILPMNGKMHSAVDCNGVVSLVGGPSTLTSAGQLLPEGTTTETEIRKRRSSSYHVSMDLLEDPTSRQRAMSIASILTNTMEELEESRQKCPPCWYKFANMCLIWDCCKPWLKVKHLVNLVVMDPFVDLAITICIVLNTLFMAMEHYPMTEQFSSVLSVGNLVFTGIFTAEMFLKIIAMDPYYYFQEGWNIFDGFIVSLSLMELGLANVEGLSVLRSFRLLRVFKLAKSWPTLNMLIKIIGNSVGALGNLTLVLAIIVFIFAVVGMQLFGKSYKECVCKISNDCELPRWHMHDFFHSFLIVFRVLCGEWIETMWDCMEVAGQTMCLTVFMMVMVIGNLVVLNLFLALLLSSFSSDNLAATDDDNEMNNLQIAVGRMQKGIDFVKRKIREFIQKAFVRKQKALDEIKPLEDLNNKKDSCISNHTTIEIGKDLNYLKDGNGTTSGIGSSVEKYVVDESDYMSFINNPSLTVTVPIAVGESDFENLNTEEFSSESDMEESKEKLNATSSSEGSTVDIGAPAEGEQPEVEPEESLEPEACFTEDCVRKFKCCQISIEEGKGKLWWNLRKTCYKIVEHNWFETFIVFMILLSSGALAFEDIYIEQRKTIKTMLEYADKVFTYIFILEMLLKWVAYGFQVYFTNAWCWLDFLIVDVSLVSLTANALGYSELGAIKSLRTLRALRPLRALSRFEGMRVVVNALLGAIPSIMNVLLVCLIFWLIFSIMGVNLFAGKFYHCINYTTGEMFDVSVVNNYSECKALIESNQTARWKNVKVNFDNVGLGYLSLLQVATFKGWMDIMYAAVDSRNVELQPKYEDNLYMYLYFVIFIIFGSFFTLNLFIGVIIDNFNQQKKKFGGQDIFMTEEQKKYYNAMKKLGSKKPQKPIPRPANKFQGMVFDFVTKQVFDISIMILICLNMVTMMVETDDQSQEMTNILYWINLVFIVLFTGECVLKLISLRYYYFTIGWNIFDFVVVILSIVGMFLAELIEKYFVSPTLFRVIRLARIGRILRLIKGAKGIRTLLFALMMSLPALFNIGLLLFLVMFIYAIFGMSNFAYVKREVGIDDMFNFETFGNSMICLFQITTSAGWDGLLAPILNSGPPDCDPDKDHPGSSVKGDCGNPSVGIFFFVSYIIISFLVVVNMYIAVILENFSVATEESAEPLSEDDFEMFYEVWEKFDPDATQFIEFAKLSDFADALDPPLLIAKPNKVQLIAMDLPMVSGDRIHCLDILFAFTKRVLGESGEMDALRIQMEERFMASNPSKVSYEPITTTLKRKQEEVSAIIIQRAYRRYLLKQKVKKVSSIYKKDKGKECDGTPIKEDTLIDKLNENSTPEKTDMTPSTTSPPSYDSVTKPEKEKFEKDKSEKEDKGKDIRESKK

[27] = target: T7, Sodium channel protein type 10 subunit alpha; assay: Inhibition of human Nav1.8 assessed as inactivated-state block using double pulse protocol by patch-clamp electrophysiology/cell based assay; summary of the method: as §1
[28] = target: T8, Sodium channel protein type 2 subunit alpha; assay: Inhibition of human Nav1.2 assessed as tonic block by patch-clamp electrophysiology/cell based assay
[29] = target: T8, Sodium channel protein type 2 subunit alpha; assay: Inhibition of human Nav1.2 assessed as 10 Hz block by patch-clamp electrophysiology/cell based assay
[30] = target: T1, Sodium channel protein type 5 subunit alpha; assay: Inhibition of human Nav1.5 assessed as 10 Hz block by patch-clamp electrophysiology/cell based assay; summary of the method: as §1

O=C(NCc1noc(-c2nn(CCn3ccnc3)c3ccccc23)n1)c1ccccc1
IC50 [1]: > 100 µM
IC50 [2]: > 100 µM
IC50 [3]: > 100 µM
metabolised at 40 min, 1 µM [4]: 47%
Activity (Mus musculus [5]): Active
IC50 [6]: 56 µM
IC50 [7]: 22 µM
IC50 [8]: > 100 µM
IC50 [9]: 13 µM
IC50 [10]: > 100 µM
inhibition (Mus musculus [11]): inactive
IC50 [12]: 19 µM
inhibition at 50 µM (Rattus norvegicus): 47%
IC50 [13]: > 100 µM
Activity (Mus musculus [14]): Non-toxic
IC50 [15]: 24 µM
IC50 [16]: 21 µM
Activity (Mus musculus [17]): 1298 /mm2
IC50 [18]: > 100 µM
IC50 [19]: 24 µM
IC50 [20]: > 100 µM

O=C(NCc1noc(-c2c3ccccc3nn2CCn2ccnc2)n1)c1cccc(OC(F)(F)F)c1
IC50 [1]: 36 µM
IC50 [2]: 97 µM
IC50 [21]: 5.64 µM
IC50 [22]: 5.66 µM
IC50 [3]: > 100 µM
IC50 [23]: 3.02 µM
IC50 [6]: 10.5 µM
IC50 [24]: 6.34 µM
IC50 [7]: 4.76 µM
IC50 [25]: 4.82 µM
IC50 [8]: 32.2 µM
IC50 [10]: 8.54 µM
IC50 [26]: 3.54 µM
IC50 [27]: 3.77 µM
IC50 [12]: 0.92 µM
IC50 [28]: 65 µM
inhibition at 50 µM (Rattus norvegicus): 78%
IC50 [13]: 18.3 µM
IC50 [15]: 3.32 µM
IC50 [16]: 2.55 µM
IC50 [18]: > 100 µM
IC50 [29]: 24.1 µM
IC50 [19]: 4.58 µM
IC50 [20]: 15.3 µM
IC50 [30]: 14.8 µM
